Results gathered from unrelated publications.
Each line is one published result; the experiments were not run side by side.
Target: Dual specificity tyrosine-phosphorylation-regulated kinase 2 (DYRK2, Homo sapiens, UniProt Q92630)
Effect on: enzyme activity
Mode: inhibitor
One construct used (Q92630 1-601): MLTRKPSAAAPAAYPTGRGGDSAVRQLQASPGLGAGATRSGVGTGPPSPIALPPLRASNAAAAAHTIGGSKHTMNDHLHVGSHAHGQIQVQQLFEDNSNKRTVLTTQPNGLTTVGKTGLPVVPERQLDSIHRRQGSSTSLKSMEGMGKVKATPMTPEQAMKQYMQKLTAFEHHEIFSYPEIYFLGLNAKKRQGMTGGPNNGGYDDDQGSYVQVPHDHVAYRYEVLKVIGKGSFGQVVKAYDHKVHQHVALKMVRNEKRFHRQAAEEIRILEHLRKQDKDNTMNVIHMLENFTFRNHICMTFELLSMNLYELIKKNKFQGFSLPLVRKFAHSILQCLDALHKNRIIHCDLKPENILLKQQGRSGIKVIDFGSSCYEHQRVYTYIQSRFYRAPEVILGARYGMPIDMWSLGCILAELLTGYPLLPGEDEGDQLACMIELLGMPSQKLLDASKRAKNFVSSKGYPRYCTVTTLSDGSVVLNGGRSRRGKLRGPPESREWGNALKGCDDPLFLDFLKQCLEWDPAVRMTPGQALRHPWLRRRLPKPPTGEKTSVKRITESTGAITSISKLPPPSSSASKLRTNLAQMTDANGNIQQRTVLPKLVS

Structure (SMILES)	assay	conditions	remaining activity [%]
FC(F)c1nc2ccccc2n1-c1nc(N2CCOCC2)nc(N2CCOCC2)n1		10 µM	93
CC(C)(C)c1nc2c(s1)c1nc(N)ncc1c1ccc(NS(=O)(=O)c3c(F)cccc3F)c(F)c12	radiometric	1 µM	94
O=C(O)c1ccc2c(c1)nc(Nc1ccccc1)c1ccncc12	radiometric	1 µM	45
CC(C)(C)C(=O)c1sc(NC2CCCCC2)nc1N		10 µM	90
CCN(CC)c1ccc(C2=NNC(=O)CC2C)cc1[N+](=O)[O-] (stereo not shown)		10 µM	100
COc1cc(Cl)c(C(=O)N[C@@H](CN[C@H]2CC[C@@H](N)CC2)Cc2ccc(C#N)cc2)cc1-c1ccc(CN[C@H](C)c2ccc(C)cc2)o1		1 µM	98
Nc1nc(Nc2ccccc2)sc1C(=O)c1c(F)cccc1F		10 µM	79
O=C(O)c1ccc2c(c1)nc(Nc1ccc3ccccc3c1)c1ccncc12	radiometric	1 µM	18
Cc1sc(C(=O)NC2COC2)cc1-n1cc(NC(=O)Nc2c(F)cccc2Cl)cn1		10 µM	96.3
Oc1cccc(-c2nc(N3CCOCC3)c3oc4ncccc4c3n2)c1		10 µM	83
COc1cc(Nc2cnc(C#N)c(O[C@H](C)CN(C)C)n2)ncc1-c1cnn(C)c1	radiometric	1 µM	100
O=C(O)c1ccc2c(c1)nc(NCCc1ccccc1)c1ccncc12	radiometric	1 µM	9
CCCOc1ccc(OC)c(F)c1C(=O)c1ccc(C(=O)N[C@@H]2CNC[C@H]2NC(=O)c2ccc3[nH]ncc3c2)cc1		10 µM	92
